Columns and labels:
[1] = tested on: P388; experiment: Cytotoxicity against P388 leukemia; format: functional, cell-based; conditions: Mus musculus
[2] = Inhibition of DNA topoisomerase II from rat liver measured as 50% reduction in the amount of minicircle DNA relative to the control
[3] = biological target: Tubulin (Bos taurus, UniProt Q6B856+Q862L2+Q862F3); experiment: Drug concentration needed to produce a 50% reduction of bovine brain tubulin polymerization relative to the control
[4] = tested on: ACHN; experiment: Inhibition of growth of renal cancer ACHN cell line; format: functional; conditions: Homo sapiens, read-out: ED50 (the source's name)
How it was run: (§1)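 Human tumour cell lines plated and grown 24 h in a CO2 incubator, then exposed to compound for 96 or 4 h. Cells counted by hemocytometer. IC50 is the concentration giving 50% reduction in cell number versus untreated control.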

[5] = Inhibition of growth of colon carcinoma COLO 2-1 cell line; format: functional; conditions: Homo sapiens, read-out: ED50 (the source's name)
How it was run: (§2)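 Cells were seeded and cultured for 24 h, then exposed to drug for 96 or 4 h. Cells were counted by hemocytometer. IC50 is the concentration giving a 50% reduction in cell number relative to control.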

[6] = tested on: COLO 320DM; experiment: Inhibition of growth of colon cancer COLO 320DM cell line; format: functional; conditions: Homo sapiens, read-out: ED50 (the source's name); how it was run: as §2
[7] = organism: Homo sapiens; experiment: Inhibition of growth of hepatoma HLE cell line; format: functional; conditions: read-out: ED50 (the source's name); how it was run: as §2
[8] = Inhibition of growth of renal cancer G-402 cell line; format: functional; conditions: Homo sapiens, read-out: ED50 (the source's name); how it was run: as §1
[9] = Inhibition of growth of hepatoma HLF cell line; format: functional; conditions: Homo sapiens, read-out: ED50 (the source's name); how it was run: as §2
[10] = tested on: Lewis lung carcinoma cell line; experiment: Increased life span at the lewis lung dose of 0.77 (mg/kg/day); format: functional, Mus musculus
[11] = tested on: Lewis lung carcinoma cell line; experiment: Increased life span at the lewis lung dose of 1.3 (mg/kg/day); format: functional, Mus musculus
[12] = tested on: Lewis lung carcinoma cell line; experiment: Increased life span at the lewis lung dose of 2.3 (mg/kg/day); format: functional, Mus musculus
[13] = tested on: Lewis lung carcinoma cell line; experiment: Increased life span at the lewis lung dose of 4 (mg/kg/day); format: functional, Mus musculus
[14] = tested on: Lewis lung carcinoma cell line; experiment: Increased life span at the lewis lung dose of 7 (mg/kg/day); format: functional, Mus musculus
[15] = tested on: Lewis lung carcinoma cell line; experiment: Mean body weight change after inoculation of 3.2 x 10 e 5 cells iv and administration of compounds iv from days 1-5 at the dose of 0.77 (mg/kg/day); format: functional, Mus musculus
How it was run: (§3)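 Male BDF1 mice (5 weeks) given 3.2 x 10^5 Lewis lung carcinoma cells iv on day 0, then dosed iv on days 1–5. Seven mice per group, 14 controls. Mean body weight change (g) taken from day 0 to day 6.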

[16] = tested on: Lewis lung carcinoma cell line; experiment: Mean body weight change after inoculation of 3.2 x 10 e 5 cells iv and administration of compounds iv from days 1-5 at the dose of 1.3 (mg/kg/day); format: functional, Mus musculus; how it was run: as §3
[17] = tested on: Lewis lung carcinoma cell line; experiment: Mean body weight change after inoculation of 3.2 x 10 e 5 cells iv and administration of compounds iv from days 1-5 at the dose of 2.3 (mg/kg/day); format: functional, Mus musculus; how it was run: as §3
[18] = tested on: Lewis lung carcinoma cell line; experiment: Mean body weight change after inoculation of 3.2 x 10 e 5 cells iv and administration of compounds iv from days 1-5 at the dose of 4 (mg/kg/day); format: functional, Mus musculus; how it was run: as §3
[19] = tested on: Lewis lung carcinoma cell line; experiment: Mean body weight change after inoculation of 3.2 x 10 e 5 cells iv and administration of compounds iv from days 1-5 at the dose of 7 (mg/kg/day); format: functional, Mus musculus; how it was run: as §3
[20] = tested on: P388; experiment: Antitumor activity in vivo expressed as the percentage increase in life span at the P388 dose of 1..3 (mg/kg/day); format: functional, Mus musculus
How it was run: (§4)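 P388 leukaemia, 1 × 10^6 cells given sc to male CDF1 mice (5 weeks old) on day 0. Drug was dosed iv on days 1–5 in saline with 3.5% DMSO and 6.5% Tween 80. Groups had 7 mice; controls had 10. ILS was calculated from mean survival time of treated versus control mice, excluding 30-day survivors.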

[21] = tested on: P388; experiment: Antitumor activity in vivo expressed as the percentage increase in life span at the P388 dose of 2.3 (mg/kg/day); format: functional, Mus musculus; how it was run: as §4
[22] = tested on: P388; experiment: Antitumor activity in vivo expressed as the percentage increase in life span at the P388 dose of 4 (mg/kg/day); format: functional, Mus musculus; how it was run: as §4
[23] = Inhibition of growth of lung non-small cell carcinoma PC-7 cell line; format: functional; conditions: Homo sapiens, read-out: ED50 (the source's name); how it was run: as §2
[24] = Inhibition of growth of lung small cell carcinoma RERF-LC-MA cell line; format: functional; conditions: Homo sapiens; read-out: ED50 (the source's name); how it was run: as §2
[25] = tested on: SBC-3; experiment: Inhibition of growth of lung small cell carcinoma SBC-3 cell line; format: functional; conditions: Homo sapiens, read-out: ED50 (the source's name); how it was run: as §1
[26] = tested on: Lewis lung carcinoma cell line; experiment: Percentage inhibition of tumor growth at the lewis lung dose of 7 (mg/kg/ day); format: functional, Mus musculus
How it was run: (§5)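 Lewis lung carcinoma fragments (2 mm3) implanted sc into male BDF1 mice (5 weeks) on day 0. Compound given iv on days 4–8, in saline or saline with 3.5% DMSO and 6.5% Tween 80. Seven mice per group, 10 controls. Percent inhibition from mean tumour weight versus control on day 17; p<0.05, 0.01 or 0.001 versus control.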

[27] = tested on: Mus musculus; experiment: The number of mice survived for 30 days at the dose of 5 (mg/kg/day); format: functional
[28] = tested on: A549; experiment: Inhibition of growth lung non-small cell carcinoma A-549 cell line; format: functional; conditions: Homo sapiens, read-out: ED50 (the source's name); how it was run: as §2
[29] = tested on: Lewis lung carcinoma cell line; experiment: Percentage inhibition of tumor growth at the lewis lung dose of 4 (mg/kg/ day); format: functional, Mus musculus; how it was run: as §5

Compound `COc1cc([C@@H]2c3cc4c(cc3[C@@H](CCN(C)Cc3ccncc3)C3COC(=O)[C@@H]32)OCO4)cc(OC)c1O.Cl.Cl` (some centres undefined) has an IC50 [1] of 0.1 µM, an IC50 [2] of 31.4 µM and an IC50 [3] greater than 100 µM.

With `COc1cc([C@@H]2c3cc4c(cc3[C@@H](CCN(C)CCN3CCCCC3)C3COC(=O)[C@@H]32)OCO4)cc(OC)c1O.Cl.Cl` (some centres undefined) the EC50 [4] was 2.7 µg/mL, the EC50 [5] was 29 µg/mL and the EC50 [6] was 3.2 µg/mL. The EC50 [7] was 0.36 µg/mL, the EC50 [8] was 0.35 µg/mL and the EC50 [9] was 4 µg/mL. For the same compound, the ILS max [10] was 20%, the ILS max [11] was 14% and the ILS max [12] was 75%. The ILS max [13] was 108%, the ILS max [14] was 55% and the bwc [15] was 0.7 g. It also gave a bwc [16] of 0.1 g, a bwc [17] of -0.6 g and a bwc [18] of -1 g. It also gave a bwc [19] of -3.5 g, an ILS max [20] of 131% and an ILS max [21] of 165%. For the same compound, the ILS max [22] was 259%, the EC50 [23] was 4.4 µg/mL and the EC50 [24] was 27 µg/mL. For the same compound, the EC50 [25] was 0.54 µg/mL, the IC50 [2] was 60.9 µM and the IC50 [3] was greater than 167 µM. The Inhibition [26] was 97%, the Survivors [27] was 6 and the EC50 [28] was 1.8 µg/mL. For the same compound, the Inhibition [29] was 72%.

`COc1cc([C@@H]2c3cc4c(cc3[C@@H](CCN(C)CCCN(C)C)C3COC(=O)[C@@H]32)OCO4)cc(OC)c1O.Cl.Cl` (some centres undefined) showed an IC50 [1] of 0.055 µM, an IC50 [2] of 26.9 µM and an IC50 [3] greater than 100 µM.

Work on `COc1cc([C@@H]2c3cc4c(cc3[C@@H](CCN(C)CCCCCCN(C)C)C3COC(=O)[C@@H]32)OCO4)cc(OC)c1O.Cl.Cl` (some centres undefined) yielded an IC50 [1] of 0.037 µM, an IC50 [2] of 30 µM and an IC50 [3] greater than 133 µM.

`COc1cc([C@@H]2c3cc4c(cc3[C@@H](CCN(C)Cc3ccccn3)C3COC(=O)[C@@H]32)OCO4)cc(OC)c1O.Cl.Cl` (some centres undefined) showed an IC50 [1] of 0.14 µM, an IC50 [2] of 31.4 µM and an IC50 [3] greater than 100 µM.

With `COc1cc([C@@H]2c3cc4c(cc3[C@@H](CCN(C)CCN3CCOCC3)C3COC(=O)[C@@H]32)OCO4)cc(OC)c1O.Cl.Cl` (some centres undefined) the IC50 [1] was 0.26 µM, the IC50 [2] was 116 µM and the IC50 [3] was greater than 167 µM.

With `COc1cc([C@@H]2c3cc4c(cc3[C@@H](CCNCCN(C)C)C3COC(=O)[C@@H]32)OCO4)cc(OC)c1O.Cl.Cl` (some centres undefined) the IC50 [1] was 0.04 µM, the IC50 [2] was 13.3 µM and the IC50 [3] was greater than 100 µM.

For `COc1cc([C@@H]2c3cc4c(cc3[C@@H](CCN(C)N3CCN(C)CC3)C3COC(=O)[C@@H]32)OCO4)cc(OC)c1O.Cl.Cl` (some centres undefined), the IC50 [1] was 0.0043 µM, the IC50 [2] was 32.3 µM and the IC50 [3] was greater than 100 µM.

`CCN(CC)CCN(C)CC[C@@H]1c2cc3c(cc2[C@@H](c2cc(OC)c(O)c(OC)c2)[C@H]2C(=O)OCC12)OCO3.Cl.Cl` (some centres undefined) showed an IC50 [1] of 0.037 µM, an IC50 [2] of 53.8 µM and an IC50 [3] greater than 100 µM.

Compound `COc1cc([C@@H]2c3cc4c(cc3[C@@H](CC(=O)O)C3COC(=O)[C@@H]32)OCO4)cc(OC)c1O` (some centres undefined) has an IC50 [1] of 15 µM.

For `COc1cc([C@@H]2c3cc4c(cc3[C@@H](CCCO)C3COC(=O)[C@@H]32)OCO4)cc(OC)c1O` (some centres undefined), the IC50 [1] was 0.05 µM, the IC50 [2] was 42.1 µM and the IC50 [3] was 26 µM.

Compound `COc1cc([C@@H]2c3cc4c(cc3[C@@H](CCO)C3COC(=O)[C@@H]32)OCO4)cc(OC)c1O` (some centres undefined) has an IC50 [1] of 0.05 µM, an IC50 [2] of 13.8 µM and an IC50 [3] of 2 µM.

In the case of `COc1cc([C@@H]2c3cc4c(cc3[C@@H](CC(=O)NCCc3cccn3C)C3COC(=O)[C@@H]32)OCO4)cc(OC)c1O.Cl` (some centres undefined), the IC50 [1] is reported as 1.5 µM and the IC50 [3] is reported as greater than 100 µM.

`COc1cc([C@@H]2c3cc4c(cc3[C@@H](CCN(C)CCO)C3COC(=O)[C@@H]32)OCO4)cc(OC)c1O.Cl` (some centres undefined) showed an IC50 [1] of 0.07 µM, an IC50 [2] of 17.2 µM and an IC50 [3] greater than 100 µM.

Source: ChEMBL document CHEMBL1127046, “Antitumor agents. 3. Synthesis and biological activity of 4 beta-alkyl derivatives containing hydroxy, amino, and amido groups of 4'-O-demethyl-4-desoxypodophyllotoxin as antitumor agents” (J Med Chem, 1993)
